STAT1 act: activators of IFN-gamma induced STAT1 signaling. NIH 3T3 STAT1-luciferase reporter, luminescence; 100% = IFN-gamma alone, no compound. activation (% of control), % at 5.5 µM. 200,000 compounds, 2.6% hits;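 active = activation above the screen-wide mean activation plus 3 SD, cut at about 130% in these data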;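 note: raw ratio to IFN-gamma control signal so 100% means no change and 0% no light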
NF-kB expr up: raises NF-kB expression in human neuronal cells; NF-kB reporter expression; active compounds read high; fold change at 12.5 µM; 190,000 compounds, 1.6% hits; in the data active = fold change above about 3.3
STAT1 blocker: reduces IFN-gamma driven STAT1 reporter signal | NIH 3T3 STAT1-luciferase reporter, luminescence | inhibition, % at 5.5 µM | 200,000 compounds, 0.35% hits | AID 920;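 active = inhibition above a set limit, the mean inhibition across all tested compounds plus 3 SD, cut at about 34% in these data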;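 note: 0% = IFN-gamma with DMSO and 100% = IFN-gamma with 300 µM nifuroxazide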
APP 5'UTR act: APP 5'UTR luciferase reporter activation | SH-SY5Y APP 5'UTR luciferase reporter, luminescence; zero percent = DMSO vehicle wells | activation, % at 2 µM | 190,000 compounds, 1% hits | AID 1276;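 active = activation above a set limit, based on mean plus 3 SD of controls, cut at about 140% in these data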
STAT3 activator: increases IL-6 driven STAT3 reporter signal. U3A cells, IL-6 STAT3-luciferase reporter, luminescence; 100% = signal with IL-6 EC80 alone. activation (% of control), % at 5.6 µM. 190,000 compounds, 0.91% hits;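 active = activation above the screen-wide mean of compound activation plus 3 SD, cut at about 130% in these data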;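 note: 0% = background luminescence of wells with medium and substrate only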
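Test system: Human STAT1-deficient U3A cells with stable STAT3-luciferase reporter | Also added: Interleukin-6, 33 ng/mL | Timing: Compound pre-incubation 1 h before IL-6, then 6 h stimulation at 37 °C | Technique: Luciferase reporter luminescence | Read-out: Percent of IL-6-only median luminescence | Benchmarks: IL-6-only wells as 100% reference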
STAT3 blocker: reduces IL-6 driven STAT3 reporter signal | U3A cells, IL-6 STAT3-luciferase reporter, luminescence; host cell line lacks STAT1 | inhibition, % at 5.5 µM | 190,000 compounds, 0.89% hits | AID 862;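 active = inhibition above the mean inhibition across all screened compounds plus 3 SD, cut at about 44% in these data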;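 note: 0% = DMSO only wells and 100% = 100 µM nifuroxazide control wells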
* hit, by the source's call. Only some compounds are listed: those with a hit (about 4.9% of all), similar ones and a draw of the others.

Results for C/C(=N\Nc1cccc([N+](=O)[O-])c1)c1ccccc1O ?
STAT1 act: 135*; NF-kB expr up: 1.8; STAT1 blocker: -38; APP 5'UTR act: 42; STAT3 activator: 109; STAT3 blocker: -3

What do the screens show for `Cc1cc(=O)n2[nH]c(N)c(N=Nc3ccccc3F)c2n1`?
STAT1 act: 105; NF-kB expr up: 1.4; STAT1 blocker: -6; APP 5'UTR act: 1; STAT3 activator: 97; STAT3 blocker: 6

Results for CCN(CC)C(=O)c1cc(-c2ccc(Br)cc2)on1 ?
STAT1 act: 147*; NF-kB expr up: 3.3*; STAT1 blocker: -52; APP 5'UTR act: 74; STAT3 activator: 90; STAT3 blocker: 12

Results for Cc1ccc2nc(N/N=C/c3ccco3)cc(C)c2c1 ?
STAT1 act: 138*; NF-kB expr up: 3.2; STAT1 blocker: -44; APP 5'UTR act: 101; STAT3 activator: 103; STAT3 blocker: 0

How did O=C(Nc1ccc2oc(-c3ccccc3)nc2c1)c1cccs1 do in these assays?
STAT1 act: 143*; NF-kB expr up: 2.1; STAT1 blocker: -55; APP 5'UTR act: 155*; STAT3 activator: 91; STAT3 blocker: 13

How did COc1ccc(Br)cc1S(=O)(=O)NCc1ccccc1 do in these assays?
STAT1 act: 83; NF-kB expr up: 1.2; STAT1 blocker: 19; APP 5'UTR act: 12; STAT3 activator: 88; STAT3 blocker: 12

What do the screens show for `CC(=O)Nc1nc2ccccc2n1Cc1ccccc1C`?
STAT1 act: 124; NF-kB expr up: 0.77; STAT1 blocker: -27; APP 5'UTR act: 3; STAT3 activator: 134*; STAT3 blocker: -34

How did Cc1cccc(CSc2nc3c(cc2C#N)CCC3)c1 do in these assays?
STAT1 act: 102; NF-kB expr up: 1.2; STAT1 blocker: -3; APP 5'UTR act: 6; STAT3 activator: 99; STAT3 blocker: 4

Results for COC(=O)CC(=O)CSc1nc2c(cc1C#N)CCCCC2 ?
STAT1 act: 118; NF-kB expr up: 5*; STAT1 blocker: -19; APP 5'UTR act: 38; STAT3 activator: 96; STAT3 blocker: 8

What do the screens show for `COc1ccc(N(CCCN2C(=O)c3cccc4cccc(c34)C2=O)C(=O)c2cccnc2)cc1`?
STAT1 act: 97; NF-kB expr up: 0.8; STAT1 blocker: 2; APP 5'UTR act: 31; STAT3 activator: 110; STAT3 blocker: -10

How did CC(Sc1ncnc2sccc12)C(=O)Nc1ccc(C(N)=O)cc1 (stereo not drawn) do in these assays?
STAT1 act: 93; NF-kB expr up: 2.7; STAT1 blocker: 6; APP 5'UTR act: 19; STAT3 activator: 104; STAT3 blocker: -2

How did COc1cc(NC(=O)C2CCCC2)c(OC)cc1Cl do in these assays?
STAT1 act: 97; NF-kB expr up: 1.2; STAT1 blocker: 3; APP 5'UTR act: -5; STAT3 activator: 84; STAT3 blocker: 24

How did Cc1cc(OC(=O)c2ccccc2Cl)cc(=O)n1C do in these assays?
STAT1 act: 69; NF-kB expr up: 1.1; STAT1 blocker: 35*; APP 5'UTR act: 11; STAT3 activator: 91; STAT3 blocker: 16

What do the screens show for `CCCCOc1ccc(-c2cc(C(F)(F)F)c(C#N)c(SCC(=O)O)n2)cc1`?
STAT1 act: 97; NF-kB expr up: 1.4; STAT1 blocker: 2; APP 5'UTR act: 20; STAT3 activator: 104; STAT3 blocker: -4

What do the screens show for `O=C(Nc1ccc(C(F)(F)F)cc1)c1ccc2nc[nH]c2c1`?
STAT1 act: 112; NF-kB expr up: 1.8; STAT1 blocker: -13; APP 5'UTR act: 7; STAT3 activator: 108; STAT3 blocker: 0

Results for COc1ccc(-c2csc(NCc3ccco3)n2)cc1 ?
STAT1 act: 135*; NF-kB expr up: 6.2*; STAT1 blocker: -37; APP 5'UTR act: 158*; STAT3 activator: 105; STAT3 blocker: 1

What do the screens show for `O=C(NCc1cccnc1)c1cc2nc(-c3cccs3)cc(C(F)(F)Cl)n2n1`?
STAT1 act: 91; NF-kB expr up: 0.76; STAT1 blocker: 8; APP 5'UTR act: -11; STAT3 activator: 82; STAT3 blocker: 24

Results for Cc1cc(N)n(-c2nc3ccccc3s2)n1 ?
STAT1 act: 122; NF-kB expr up: 4.5*; STAT1 blocker: -23; APP 5'UTR act: 113; STAT3 activator: 102; STAT3 blocker: 6

Screening results from PubChem.
